Consider 60 compounds from ChEMBL document CHEMBL1139053, “Quantitative structure-activity relationship (QSAR) of indoloacetamides as inhibitors of human isoprenylcysteine carboxyl methyltransferase” (Bioorg Med Chem Lett, 2007).

A word on the IC50: it is the concentration needed to halve the response being measured. A higher IC50 goes with lower potency.

Chain of Protein-S-isoprenylcysteine O-methyltransferase (O60725 whole entry): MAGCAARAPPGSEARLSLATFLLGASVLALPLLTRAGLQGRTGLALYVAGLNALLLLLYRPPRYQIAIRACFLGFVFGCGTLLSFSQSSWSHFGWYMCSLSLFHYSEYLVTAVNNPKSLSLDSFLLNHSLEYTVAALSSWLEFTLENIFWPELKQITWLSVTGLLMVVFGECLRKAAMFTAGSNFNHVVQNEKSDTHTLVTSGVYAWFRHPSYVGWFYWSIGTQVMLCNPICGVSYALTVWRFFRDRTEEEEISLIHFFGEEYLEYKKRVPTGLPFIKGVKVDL

For this assay, the target named is Protein-S-isoprenylcysteine O-methyltransferase (Homo sapiens, UniProt O60725). Nature of the assay: Inhibition of ICMT expressed in Sf9 cells. Put shortly:
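Sf9 membranes carrying ICMT added to start reactions with biotin-S-farnesyl L-cysteine and [3H]AdoMet in 100 mM Hepes pH 7.4, 5 mM MgCl2; 37 °C, 20 min; stopped with 10% Tween 20. [3H]methyl on substrate captured on streptavidin beads overnight at 4 °C, washed in phosphate-buffered NaCl, scintillation counted.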
`Cc1ccc(-c2ccc3c(c2)c(CC(N)=O)cn3CC(C)C)cc1` had an IC50 of 9.77 µM.
For `CC(C)Cn1cc(CC(N)=O)c2cc(-c3cc(C(F)(F)F)cc(C(F)(F)F)c3)ccc21`, half-maximal inhibition (IC50) required 25.7 µM.
Next, `CCCCCCCCn1cc(CC(N)=O)c2cc(-c3cc(C(F)(F)F)cc(C(F)(F)F)c3)ccc21`: 37.2 µM; `COc1ccccc1-c1ccc2c(c1)c(CC(N)=O)cn2CC(C)C`: 21.9 µM; `NC(=O)Cc1cn(Cc2cccc(C(F)(F)F)c2)c2ccc(-c3cccc(F)c3)cc12`: 5.75 µM.
In the case of `CCOc1cccc(-c2ccc3c(c2)c(CC(N)=O)cn3Cc2ccc(C(C)(C)C)cc2)c1` it was 12.6 µM.
`CCCCCCn1cc(CC(N)=O)c2cc(-c3ccccc3OC)ccc21` showed an IC50 of 8.13 µM.
In turn, `COc1ccccc1-c1ccc2c(c1)c(CC(N)=O)cn2CC1CC1` gave a concentration for half-maximal inhibition (IC50) of 16.2 µM.
Next, `Cc1ccc(-c2ccc3[nH]cc(CC(N)=O)c3c2)cc1`: 100 µM.
Next, `CC(C)Cn1cc(CC(N)=O)c2cc(-c3ccc(F)c(Cl)c3)ccc21`: 9.12 µM; `CCCCCCn1cc(CC(N)=O)c2cc(-c3ccc(Oc4ccccc4)cc3)ccc21`: 100 µM; `NC(=O)Cc1c[nH]c2ccc(-c3cccc(F)c3)cc12`: 39.8 µM.
In the case of `CCCCCCn1cc(CC(N)=O)c2cc(-c3cccc(C)c3)ccc21` it was 7.41 µM.
For the compound `Cc1cccc(-c2ccc3c(c2)c(CC(N)=O)cn3Cc2cccc(C(F)(F)F)c2)c1`, the IC50 was 7.94 µM.
Compound `CCCCCCn1cc(CC(N)=O)c2cc(-c3cccc(OCC)c3)ccc21` had an IC50 of 6.61 µM.
As to `NC(=O)Cc1cn(CC2CC2)c2ccc(-c3ccc(F)c(Cl)c3)cc12`, inhibition was half-maximal at 5.75 µM (IC50).
In the case of `COc1ccccc1-c1ccc2c(c1)c(CC(N)=O)cn2CCCOc1ccccc1` it was 100 µM; in that of `Cc1cccc(-c2ccc3[nH]cc(CC(N)=O)c3c2)c1`, 100 µM.
In the case of `Cc1cccc(-c2ccc3c(c2)c(CC(N)=O)cn3CC(C)C)c1` it was 15.8 µM.
Next, `NC(=O)Cc1c[nH]c2ccc(-c3cc(C(F)(F)F)cc(C(F)(F)F)c3)cc12`: 100 µM.
As for `Cc1cccc(-c2ccc3c(c2)c(CC(N)=O)cn3CCCOc2ccccc2)c1`, the IC50 was 100 µM.
Next, `Cc1cccc(-c2ccc3c(c2)c(CC(N)=O)cn3Cc2ccc3ccccc3c2)c1`: 17.4 µM; `NC(=O)Cc1cn(CCCOc2ccccc2)c2ccc(-c3cc(C(F)(F)F)cc(C(F)(F)F)c3)cc12`: 100 µM; `Cc1cccc(-c2ccc3c(c2)c(CC(N)=O)cn3Cc2ccccc2)c1`: 6.46 µM.
Next, `CC(C)(C)c1ccc(Cn2cc(CC(N)=O)c3cc(-c4ccc(F)c(Cl)c4)ccc32)cc1`: 7.59 µM.
Next, `NC(=O)Cc1cn(Cc2cccc(C(F)(F)F)c2)c2ccc(-c3ccc(F)c(Cl)c3)cc12`: 6.17 µM.
`CCOc1cccc(-c2ccc3c(c2)c(CC(N)=O)cn3CC(C)C)c1` showed an IC50 of 6.17 µM.
Next, `NC(=O)Cc1cn(CC2CC2)c2ccc(-c3cccc(F)c3)cc12`: 14.8 µM; `CCCCCCCCn1cc(CC(N)=O)c2cc(-c3cccc(F)c3)ccc21`: 2.4 µM; `COc1ccccc1-c1ccc2c(c1)c(CC(N)=O)cn2Cc1ccccc1`: 13.2 µM.
For the compound `CC(C)(C)c1ccc(Cn2cc(CC(N)=O)c3cc(-c4cc(C(F)(F)F)cc(C(F)(F)F)c4)ccc32)cc1`, the IC50 was 29.5 µM.
Next, `CCCCCCCCn1cc(CC(N)=O)c2cc(-c3ccc(C)cc3)ccc21`: 10.7 µM; `NC(=O)Cc1c[nH]c2ccc(-c3ccc(F)c(Cl)c3)cc12`: 100 µM; `NC(=O)Cc1cn(Cc2ccc3ccccc3c2)c2ccc(-c3ccc(Oc4ccccc4)cc3)cc12`: 100 µM.
In the case of `NC(=O)Cc1cn(Cc2ccccc2)c2ccc(-c3cccc(F)c3)cc12` it was 10.7 µM.
In the case of `CCCCCCn1cc(CC(N)=O)c2cc(-c3cccc(F)c3)ccc21` it was 12.9 µM; in that of `CC(C)(C)c1ccc(Cn2cc(CC(N)=O)c3cc(-c4cccc(F)c4)ccc32)cc1`, 5.01 µM; in that of `COc1ccccc1-c1ccc2[nH]cc(CC(N)=O)c2c1`, 100 µM.
Consider `CCOc1cccc(-c2ccc3c(c2)c(CC(N)=O)cn3Cc2ccc3ccccc3c2)c1`, for which the IC50 was 8.32 µM.
Turning to `NC(=O)Cc1cn(CC2CC2)c2ccc(-c3ccc(Oc4ccccc4)cc3)cc12`, inhibition was half-maximal at 100 µM (IC50).
In turn, `NC(=O)Cc1cn(CCCOc2ccccc2)c2ccc(-c3cccc(F)c3)cc12` showed an IC50 of 100 µM.
In the case of `NC(=O)Cc1cn(Cc2ccccc2)c2ccc(-c3ccc(F)c(Cl)c3)cc12` it was 10.5 µM.
Next, `Cc1ccc(-c2ccc3c(c2)c(CC(N)=O)cn3Cc2ccc3ccccc3c2)cc1`: 19.5 µM.
Next, `CCCCCCCCn1cc(CC(N)=O)c2cc(-c3ccc(F)c(Cl)c3)ccc21`: 7.08 µM; `CCCCCCCCn1cc(CC(N)=O)c2cc(-c3cccc(OCC)c3)ccc21`: 2.19 µM; `CCCCCCn1cc(CC(N)=O)c2cc(-c3ccc(C)cc3)ccc21`: 7.41 µM.
As for `CCOc1cccc(-c2ccc3c(c2)c(CC(N)=O)cn3Cc2cccc(C(F)(F)F)c2)c1`, it took 4.9 µM to reach half-maximal inhibition (IC50).
The compound `NC(=O)Cc1cn(Cc2cccc(C(F)(F)F)c2)c2ccc(-c3ccc(Oc4ccccc4)cc3)cc12` gave an IC50 of 100 µM.
Next, `CC(C)Cn1cc(CC(N)=O)c2cc(-c3cccc(F)c3)ccc21`: 3.72 µM; `Cc1cccc(-c2ccc3c(c2)c(CC(N)=O)cn3CC2CC2)c1`: 9.12 µM; `CCOc1cccc(-c2ccc3c(c2)c(CC(N)=O)cn3CC2CC2)c1`: 6.46 µM.
Next, `CCCCCCn1cc(CC(N)=O)c2cc(-c3ccc(F)c(Cl)c3)ccc21`: 9.33 µM; `NC(=O)Cc1cn(CC2CC2)c2ccc(-c3cc(C(F)(F)F)cc(C(F)(F)F)c3)cc12`: 100 µM; `NC(=O)Cc1cn(Cc2cccc(C(F)(F)F)c2)c2ccc(-c3cc(C(F)(F)F)cc(C(F)(F)F)c3)cc12`: 100 µM.
In the case of `NC(=O)Cc1cn(Cc2ccc3ccccc3c2)c2ccc(-c3cc(C(F)(F)F)cc(C(F)(F)F)c3)cc12` it was 100 µM; in that of `NC(=O)Cc1cn(CCCOc2ccccc2)c2ccc(-c3ccc(Oc4ccccc4)cc3)cc12`, 100 µM; in that of `CCCCCCCCn1cc(CC(N)=O)c2cc(-c3ccccc3OC)ccc21`, 6.03 µM.
In turn, `Cc1ccc(-c2ccc3c(c2)c(CC(N)=O)cn3Cc2cccc(C(F)(F)F)c2)cc1` gave an IC50 of 6.46 µM.
Next, `CCOc1cccc(-c2ccc3[nH]cc(CC(N)=O)c3c2)c1`: 100 µM.
Next, `COc1ccccc1-c1ccc2c(c1)c(CC(N)=O)cn2Cc1cccc(C(F)(F)F)c1`: 6.17 µM.
